{"source": "paper PMC10238757", "about": "(Pharmacology Research & Perspectives, 2023)", "key": {"healthy participants [1]": {"system": "healthy participants", "conditions": "N=6"}, "healthy participants [2]": {"system": "healthy participants", "assay": "Safety pooled across study parts", "assay_type": "in vivo, human", "summary_of_the_method": "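AEs in healthy participants given oral test compound or placebo, recorded with grade and relation to treatment. Laboratory analyses, clinical parameters and suicidality were also monitored. Observation ran 360 h after dosing. Summaries were descriptive, with no formal statistics; parts 1–2 blinded and placebo-controlled, part 3 open-label.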"}, "dogs": {"system": "dogs", "assay": "Dose ranging and good laboratory practice toxicology studies in dogs", "assay_type": "in vivo"}, "Single ascending dose": {"assay": "Single ascending dose", "assay_type": "in vivo, human", "summary_of_the_method": "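Healthy participants, double-blind cross-over between 2 cohorts of 9, randomized 6:3 drug:placebo each period. Single oral doses of 10–800 mg right after a moderate-fat breakfast (600 calories, 30% fat). Plasma sampled to 360 h (protocol first set 96 h); LLOQ 10 ng/mL. Non-compartmental analysis; dose proportionality by power model.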"}}, "note": "Like-named read-outs stand apart in the source and are kept apart here.", "data": [{"smiles": "C=C(C)[C@@H]1CC[C@]2(NCCN3CCS(=O)(=O)CC3)CC[C@]3(C)[C@H](CC[C@@H]4[C@@]5(C)CC=C(C6=CC[C@@](COc7ncccc7C#N)(C(=O)O)CC6)C(C)(C)[C@@H]5CC[C@]43C)[C@@H]12", "note": "[GSK'937]", "values": [{"measurement": "Constipation, n occurrences (% of cohort)", "setting": "healthy participants [1]; SAD 80 mg", "value": 0}, {"measurement": "Diarrhea, n occurrences (% of cohort)", "setting": "healthy participants [1]; SAD 80 mg", "value": 0}, {"measurement": "Drug-related AEs Grade 2, n occurrences (% of cohort)", "setting": "healthy participants [1]; SAD 80 mg", "value": 0}, {"measurement": "Drug-related AEs Grade 3/4, n occurrences (% of cohort)", "setting": "healthy participants [1]; SAD 80 mg", "value": 0}, {"measurement": "Drug-related AEs, n occurrences (% of cohort)", "setting": "healthy participants [1]; SAD 80 mg", "value": "1 (17)"}, {"measurement": "Headache, n occurrences (% of cohort)", "setting": "healthy participants [1]; SAD 80 mg", "value": "1 (17)"}, {"measurement": "MDSD, n occurrences (% of cohort)", "setting": "healthy participants [1]; SAD 80 mg", "value": 0}, {"measurement": "Abdominal pain, n occurrences (% of cohort)", "setting": "healthy participants [1]; SAD 320 mg", "value": "1 (17)"}, {"measurement": "All-cause AEs Grade 2, n occurrences (% of cohort)", "setting": "healthy participants [1]; SAD 320 mg", "value": "1 (17)"}, {"measurement": "All-cause AEs Grade 3/4, n occurrences (% of cohort)", "setting": "healthy participants [1]; SAD 320 mg", "value": 0}, {"measurement": "All-cause AEs, n occurrences (% of cohort)", "setting": "healthy participants [1]; SAD 320 mg", "value": "5 (33)"}, {"measurement": "Constipation, n occurrences (% of cohort)", "setting": "healthy participants [1]; SAD 320 mg", "value": 0}, {"measurement": "Diarrhea, n occurrences (% of cohort)", "setting": "healthy participants [1]; SAD 320 mg", "value": "1 (17)"}, {"measurement": "Drug-related AEs Grade 2, n occurrences (% of cohort)", "setting": "healthy participants [1]; SAD 320 mg", "value": 0}, {"measurement": "Drug-related AEs Grade 3/4, n occurrences (% of cohort)", "setting": "healthy participants [1]; SAD 320 mg", "value": 0}, {"measurement": "Drug-related AEs, n occurrences (% of cohort)", "setting": "healthy participants [1]; SAD 320 mg", "value": "4 (17)"}, {"measurement": "Headache, n occurrences (% of cohort)", "setting": "healthy participants [1]; SAD 320 mg", "value": 0}, {"measurement": "MDSD, n occurrences (% of cohort)", "setting": "healthy participants [1]; SAD 320 mg", "value": 0}, {"measurement": "Abdominal pain, n occurrences (% of cohort)", "setting": "healthy participants [1]; SAD 640 mg", "value": "1 (17)"}, {"measurement": "All-cause AEs Grade 2, n occurrences (% of cohort)", "setting": "healthy participants [1]; SAD 640 mg", "value": "2 (17)"}, {"measurement": "All-cause AEs Grade 3/4, n occurrences (% of cohort)", "setting": "healthy participants [1]; SAD 640 mg", "value": 0}, {"measurement": "All-cause AEs, n occurrences (% of cohort)", "setting": "healthy participants [1]; SAD 640 mg", "value": "8 (67)"}, {"measurement": "Constipation, n occurrences (% of cohort)", "setting": "healthy participants [1]; SAD 640 mg", "value": "1 (17)"}, {"measurement": "Diarrhea, n occurrences (% of cohort)", "setting": "healthy participants [1]; SAD 640 mg", "value": "1 (17)"}, {"measurement": "Drug-related AEs Grade 2, n occurrences (% of cohort)", "setting": "healthy participants [1]; SAD 640 mg", "value": "2 (17)"}, {"measurement": "Drug-related AEs Grade 3/4, n occurrences (% of cohort)", "setting": "healthy participants [1]; SAD 640 mg", "value": 0}, {"measurement": "Drug-related AEs, n occurrences (% of cohort)", "setting": "healthy participants [1]; SAD 640 mg", "value": "2 (17)"}, {"measurement": "Headache, n occurrences (% of cohort)", "setting": "healthy participants [1]; SAD 640 mg", "value": 0}, {"measurement": "MDSD, n occurrences (% of cohort)", "setting": "healthy participants [1]; SAD 640 mg", "value": "4 (67)"}, {"measurement": "Abdominal pain, n occurrences (% of cohort)", "setting": "healthy participants [1]; SAD 800 mg", "value": 0}, {"measurement": "All-cause AEs Grade 2, n occurrences (% of cohort)", "setting": "healthy participants [1]; SAD 800 mg", "value": "1 (17)"}, {"measurement": "All-cause AEs Grade 3/4, n occurrences (% of cohort)", "setting": "healthy participants [1]; SAD 800 mg", "value": 0}, {"measurement": "All-cause AEs, n occurrences (% of cohort)", "setting": "healthy participants [1]; SAD 800 mg", "value": "4 (33)"}, {"measurement": "Constipation, n occurrences (% of cohort)", "setting": "healthy participants [1]; SAD 800 mg", "value": 0}, {"measurement": "Diarrhea, n occurrences (% of cohort)", "setting": "healthy participants [1]; SAD 800 mg", "value": "2 (33)"}, {"measurement": "Drug-related AEs Grade 2, n occurrences (% of cohort)", "setting": "healthy participants [1]; SAD 800 mg", "value": "1 (17)"}, {"measurement": "Drug-related AEs Grade 3/4, n occurrences (% of cohort)", "setting": "healthy participants [1]; SAD 800 mg", "value": 0}, {"measurement": "Drug-related AEs, n occurrences (% of cohort)", "setting": "healthy participants [1]; SAD 800 mg", "value": "2 (33)"}, {"measurement": "Headache, n occurrences (% of cohort)", "setting": "healthy participants [1]; SAD 800 mg", "value": 0}, {"measurement": "MDSD, n occurrences (% of cohort)", "setting": "healthy participants [1]; SAD 800 mg", "value": "1 (17)"}, {"measurement": "severity of all AEs in participants receiving GSK'937", "setting": "healthy participants [2]; all study parts", "value": "grade 1 or 2"}, {"measurement": "dry skin among AEs attributable to GSK'937", "setting": "healthy participants [2]; parts 1 and 2, 1/17", "value": 6, "unit": "%"}, {"measurement": "headache among AEs attributable to GSK'937", "setting": "healthy participants [2]; parts 1 and 2, 2/17", "value": 12, "unit": "%"}, {"measurement": "Gastrointestinal disorders among GSK'937 recipients", "setting": "healthy participants [2]; parts 1 and 2, 13/64", "value": 20, "unit": "%"}, {"measurement": "GI disorders among AEs attributable to GSK'937", "setting": "healthy participants [2]; parts 1 and 2, 14/17", "value": 82, "unit": "%"}, {"measurement": "lowest observed adverse effect level", "setting": "dogs", "value": 3, "unit": "mg/kg"}, {"measurement": "t max, h median (range)", "setting": "Single ascending dose; SAD 800 mg", "value": "18.08 (12.1–24.1) h"}, {"measurement": "time up to which concentrations were quantifiable", "setting": "Single ascending dose; after the 10-mg dose", "value": "up to 96 h"}, {"measurement": "time up to which concentrations were quantifiable", "setting": "Single ascending dose; after the 30-mg dose, 5 of 6 participants", "value": "≤ 264", "unit": "h"}, {"measurement": "time up to which concentrations were quantifiable", "setting": "Single ascending dose; all other doses except 1 individual in the 80-mg cohort", "value": "≤ 360", "unit": "h"}, {"measurement": "AUC(0-t)", "setting": "Single ascending dose; human, plasma, oral, 10 mg", "value": 2490, "unit": "ng·h/mL"}, {"measurement": "Cmax", "setting": "Single ascending dose; human, plasma, oral, 10 mg", "value": 39.2, "unit": "ng/mL"}, {"measurement": "Tmax", "setting": "Single ascending dose; human, plasma, oral, 10 mg, t max, h median (range), SAD 10 mg", "value": 6.98, "unit": "h"}, {"measurement": "Cmax", "setting": "Single ascending dose; human, plasma, oral, 30 mg", "value": 127, "unit": "ng/mL"}, {"measurement": "half-life", "setting": "Single ascending dose; human, plasma, oral, 30 mg, t 1/2 GM (%CVb), SAD 30 mg", "value": 75.9, "unit": "h"}, {"measurement": "Tmax", "setting": "Single ascending dose; human, plasma, oral, 30 mg, t max, h median (range), SAD 30 mg", "value": 8, "unit": "h"}, {"measurement": "Cmax", "setting": "Single ascending dose; human, plasma, oral, 80 mg", "value": 310, "unit": "ng/mL"}, {"measurement": "half-life", "setting": "Single ascending dose; human, plasma, oral, 80 mg, t 1/2 GM (%CVb), SAD 80 mg", "value": 79.1, "unit": "h"}, {"measurement": "Tmax", "setting": "Single ascending dose; human, plasma, oral, 80 mg, t max, h median (range), SAD 80 mg", "value": 7.98, "unit": "h"}, {"measurement": "Cmax", "setting": "Single ascending dose; human, plasma, oral, 160 mg", "value": 529, "unit": "ng/mL"}, {"measurement": "half-life", "setting": "Single ascending dose; human, plasma, oral, 160 mg, t 1/2 GM (%CVb), SAD 160 mg", "value": 91.8, "unit": "h"}, {"measurement": "Tmax", "setting": "Single ascending dose; human, plasma, oral, 160 mg, t max, h median (range), SAD 160 mg", "value": 7.95, "unit": "h"}, {"measurement": "Cmax", "setting": "Single ascending dose; human, plasma, oral, 320 mg", "value": 1010, "unit": "ng/mL"}, {"measurement": "half-life", "setting": "Single ascending dose; human, plasma, oral, 320 mg, t 1/2 GM (%CVb), SAD 320 mg", "value": 96.8, "unit": "h"}, {"measurement": "Tmax", "setting": "Single ascending dose; human, plasma, oral, 320 mg, t max, h median (range), SAD 320 mg", "value": 6.99, "unit": "h"}, {"measurement": "Cmax", "setting": "Single ascending dose; human, plasma, oral, 640 mg", "value": 1460, "unit": "ng/mL"}, {"measurement": "half-life", "setting": "Single ascending dose; human, plasma, oral, 640 mg, t 1/2 GM (%CVb), SAD 640 mg", "value": 82.6, "unit": "h"}, {"measurement": "Tmax", "setting": "Single ascending dose; human, plasma, oral, 640 mg, t max, h median (range), SAD 640 mg", "value": 7, "unit": "h"}, {"measurement": "Cmax", "setting": "Single ascending dose; human, plasma, oral, 800 mg", "value": 2860, "unit": "ng/mL"}, {"measurement": "half-life", "setting": "Single ascending dose; human, plasma, oral, 800 mg, t 1/2 GM (%CVb), SAD 800 mg", "value": 67.4, "unit": "h"}, {"measurement": "Tmax", "setting": "Single ascending dose; human, plasma, oral, 800 mg, t max, h median (range), SAD 800 mg", "value": 18, "unit": "h"}, {"measurement": "Tmax", "setting": "Single ascending dose; human, plasma, oral, Median t max, all single doses except the 800-mg dose", "value": "7 to 8", "unit": "h"}, {"measurement": "half-life", "setting": "Single ascending dose; human, plasma, oral, t 1/2, range across doses, part 1 single doses", "value": "67 to 97", "unit": "h"}, {"measurement": "half-life", "setting": "Single ascending dose; human, plasma, oral, terminal phase half-life, all doses following single and repeat dosing", "value": "~72", "unit": "h"}]}]}
